Consider 4 compounds from ChEMBL document CHEMBL1124996, “Synthesis of antimicrobial agents. 3. Syntheses and antibacterial activities of 7-(4-hydroxypiperazin-1-yl)quinolones” (J Med Chem, 1990).

One data set concerns Salmonella typhimurium. The experiment in a line: In vitro antibacterial activity against Salmonella Typhimurium IID 971. In kind it is functional, Salmonella enterica subsp. enterica serovar Typhimurium. The settings on record: Salmonella enterica. The method in brief: (§1)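 MIC measured by 2-fold serial agar dilution. The growth medium is given as Mueller–Hinton agar in the text and as sensitivity test agar in the table footnote. Value reported in µg/mL.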

Data set [1] has as its system Escherichia coli. The data set can be described thus: In vitro antibacterial activity against Escherichia coli KC-14.
The test system of data set [2] is Escherichia coli. The experiment in a line: In vivo antibacterial activity against Escherichia coli KC-14 (po). In kind it is functional. The gist of the method: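 Oral protection test in mice infected with E. coli KC-14. Compound suspended in 0.5% sodium CMC and given orally 1 h after infection. ED50 (mg/kg) calculated from cumulative mortality on day 7 after infection by the shortened Weil method, with 95% confidence limits.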

Data set [3] relates to Staphylococcus aureus. The experiment in a line: In vitro antibacterial activity against […] aureus IID 803 -. In kind it is functional. The gist of the method:
as §1

The subject of the next data set is Bacillus subtilis. The data set can be described thus: In vitro antibacterial activity against Bacillus subtilis ATCC 6633. In kind it is functional. The method in brief: as §1
Another data set relates to Klebsiella pneumoniae. The data set can be described thus: In vitro antibacterial activity against Klebsiella pneumoniae PCI-602. The format is functional. The gist of the method:
as §1

In another data set the test system is Proteus vulgaris. The experiment in a line: In vitro antibacterial activity against Proteus vulgaris OX-19. The format is functional. The method in brief:
as §1

For data set [4], the system named is Staphylococcus epidermidis. The data set can be described thus: In vitro antibacterial activity against Staphylococcus epidermidis IAM 1296. The format is functional. The method in brief:
as §1

Data set [5] has as its system Staphylococcus aureus. The experiment in a line: In vitro antibacterial activity against Staphylococcus aureus FDA […] JC-1. In kind it is functional. The gist of the method:
(§2)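 MIC by 2-fold agar dilution on sensitivity test agar (Mueller–Hinton agar per text), in µg/mL.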

In another data set the test system is Serratia. The data set can be described thus: (§3) In vitro antibacterial activity against Serratia. The format is functional. The gist of the method: as §2
The next data set concerns Pseudomonas aeruginosa. The experiment in a line: In vitro antibacterial activity against Pseudomonas aeruginosa IFO 3445. The format is functional. The gist of the method: as §1
The nature of data set [6]: Concentration of liberated compound in serum after 60 min at the dose of 50 mg/kg (po). The format is functional, organism-based. On the set-up: dose 50 mg/kg. The method in brief:
(§4)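 ddY male mice (20–25 g, five per group) got 50 mg/kg orally as a 0.5% CMC suspension and were killed by bleeding at 30, 60, 120 or 240 min. Serum was taken after centrifugation at 3000 rpm, 20 min, 4 °C, and deproteinised with 5% aqueous trichloroacetic acid. The released parent quinolone was measured by HPLC with UV detection on an ODS column. Mean ± SE.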

The subject of data set [7] is Escherichia coli. The data set can be described thus: (§5) In vitro antibacterial activity against Escherichia coli NHJ JC-2. In kind it is functional, escherichia colin. The method in brief: as §2
Data set [8] can be described thus: Concentration of liberated compound in serum after 240 min at the dose of 50 mg/kg (po). In kind it is functional, organism-based. Also on record: dose 50 mg/kg. The gist of the method:
as §4

A short description of data set [9]: Concentration of liberated compound in serum after 30 min at the dose of 50 mg/kg (po). Also on record: dose 50 mg/kg. In kind it is ADME, organism-based. The settings on record: in vivo, 0.5 h. The method in brief:
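ddY male mice (20–25 g, five per group) given 50 mg/kg orally as a suspension in 0.5% CMC and killed by bleeding at 30 min. Serum was separated by centrifugation (3000 rpm, 20 min, 4 °C) and deproteinized with 5% aqueous trichloroacetic acid. Liberated NFLX was quantified by reversed-phase (ODS) HPLC with UV detection. Values are mean ± SE.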

Data set [10] is described as follows: Acute toxicity on oral administration in mice. The format is organism-based. The settings on record: mouse, in vivo. The gist of the method: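 ddY male mice (20–25 g, five per group) were dosed orally with a suspension in 0.5% sodium carboxymethylcellulose. LD50 was determined 7 days later by the Weil method.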
Data set [11] in a line: Acute toxicity on intravenous injection in mice. In kind it is organism-based. As to conditions: mouse, in vivo. The gist of the method: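 ddY male mice (20–25 g, five per group) given compound by intravenous injection. Compound was dissolved in 1 N NaOH, then brought up in phosphoric acid–saline buffer (pH 7.2). LD50 was determined 7 days later by the Weil method.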

Data set [12] is described as follows: Concentration of liberated compound in serum after 120 min at the dose of 50 mg/kg (po). The format is functional, organism-based. Also on record: dose 50 mg/kg. The method in brief: as §4
Data set [13] relates to Staphylococcus aureus. The data set can be described thus: In vitro antibacterial activity against Staphylococcus aureus FDA 209P JC-1. The format is functional. The method in brief:
as §1

Another data set concerns Serratia marcescens. The data set is described as §3. In kind it is functional. The method in brief: as §1
For data set [14], the system named is Escherichia coli. The description is as §5. The format is functional, escherichia colin. The method in brief:
as §1
The source holds these as a separate data set.

In brackets after ≈: the same amount, converted by molar mass. Bounds are passed on as bounds.

Broadly, the MIC is the least concentration at which growth counts as inhibited. A higher MIC goes with weaker potency. By ED50 is commonly meant the dose that gives a 50% effect, or the effect in half of the subjects. A high value points to a need for a large dose. By LD50 is commonly meant the dose expected to kill half of the subjects tested. Read a high LD50 as lower toxicity.

Consider `O=C(O)c1cn(C2CC2)c2cc(N3CCNCC3)c(F)cc2c1=O` [CIPROFLOXACIN], for which the MIC with Salmonella typhimurium is 0.025 µg/mL (≈ 0.0754 µM); against Escherichia coli [1] it was 0.0125 µg/mL (≈ 0.0377 µM); in the data set with Staphylococcus aureus [3], 0.78 µg/mL (≈ 2.35 µM); in the data set with Bacillus subtilis it was 0.39 µg/mL (≈ 1.18 µM); in the data set on Klebsiella pneumoniae it was 0.025 µg/mL (≈ 0.0754 µM); with Proteus vulgaris it was 0.05 µg/mL (≈ 0.151 µM). Also, the MIC in data set [4] was determined as 1.56 µg/mL (≈ 4.71 µM); in the data set on Staphylococcus aureus [5], 0.39 µg/mL (≈ 1.18 µM); against Serratia, 0.2 µg/mL (≈ 0.604 µM); against Pseudomonas aeruginosa it was 0.78 µg/mL (≈ 2.35 µM). Moreover, the ED50 with Escherichia coli [2] turned out to be 0.84 mg/kg.

Consider `CCn1cc(C(=O)O)c(=O)c2cc(F)c(N3CCNCC3)cc21` [NORFLOXACIN], for which the Concentration was determined as 2.8 µg/mL in data set [6], 0.47 µg/mL in data set [8], 4140 ng/mL in data set [9] and 1.09 µg/mL in data set [12]. Also, the MIC worked out at 0.2 µg/mL (≈ 0.626 µM) against Escherichia coli [7]; 0.05 µg/mL (≈ 0.157 µM) in the data set on Salmonella typhimurium; 0.2 µg/mL (≈ 0.626 µM) in the data set on Escherichia coli [1]; 1.56 µg/mL (≈ 4.89 µM) against Staphylococcus aureus [3]; 0.39 µg/mL (≈ 1.22 µM) in the data set with Bacillus subtilis; 0.1 µg/mL (≈ 0.313 µM) with Klebsiella pneumoniae. For the same compound, the MIC with Proteus vulgaris is 0.1 µg/mL (≈ 0.313 µM); in data set [4] it was 3.13 µg/mL (≈ 9.8 µM); against Staphylococcus aureus [5] it was 0.39 µg/mL (≈ 1.22 µM); with Serratia, 0.39 µg/mL (≈ 1.22 µM); against Pseudomonas aeruginosa, 1.56 µg/mL (≈ 4.89 µM). For the same compound, the 50% lethal dose (LD50) in data set [10] is greater than 4000 mg/kg; in data set [11], 314 mg/kg.

As to `CCn1cc(C(=O)O)c(=O)c2cc(F)c(N3CCN(O)CC3)cc21`, the MIC was 0.1 µg/mL (≈ 0.298 µM) against Salmonella typhimurium; 0.39 µg/mL (≈ 1.16 µM) against Escherichia coli [1]; 1.56 µg/mL (≈ 4.65 µM) in the data set with Staphylococcus aureus [3]; 0.2 µg/mL (≈ 0.596 µM) in the data set on Bacillus subtilis; 0.05 µg/mL (≈ 0.149 µM) against Klebsiella pneumoniae; 0.78 µg/mL (≈ 2.33 µM) with Staphylococcus aureus [13]. In addition, the MIC in the data set on Proteus vulgaris is 0.05 µg/mL (≈ 0.149 µM); in data set [4], 6.25 µg/mL (≈ 18.6 µM); against Serratia marcescens it was 3.13 µg/mL (≈ 9.33 µM); against Pseudomonas aeruginosa it was 12.5 µg/mL (≈ 37.3 µM); against Escherichia coli [14], 1.56 µg/mL (≈ 4.65 µM). In addition, the LD50 in [10] is greater than 4000 mg/kg; in data set [11] it was greater than 500 mg/kg.

With `O=C(O)c1cn(C2CC2)c2cc(N3CCN(O)CC3)c(F)cc2c1=O`, the MIC turned out to be 0.1 µg/mL (≈ 0.288 µM) in the data set on Escherichia coli [7]; 0.025 µg/mL (≈ 0.072 µM) against Salmonella typhimurium; 0.025 µg/mL (≈ 0.072 µM) in the data set on Escherichia coli [1]; 0.78 µg/mL (≈ 2.25 µM) in the data set on Staphylococcus aureus [3]; 0.39 µg/mL (≈ 1.12 µM) in the data set on Bacillus subtilis; 0.025 µg/mL (≈ 0.072 µM) against Klebsiella pneumoniae. In addition, the minimal inhibitory concentration (MIC) against Proteus vulgaris was found to be 0.05 µg/mL (≈ 0.144 µM); in [4], 1.56 µg/mL (≈ 4.49 µM); with Serratia marcescens, 0.78 µg/mL (≈ 2.25 µM); in the data set on Staphylococcus aureus [5], 0.39 µg/mL (≈ 1.12 µM); with Pseudomonas aeruginosa, 1.56 µg/mL (≈ 4.49 µM). This compound registered an ED50 in the data set on Escherichia coli [2] of 0.37 mg/kg. Besides, the LD50 in data set [10] was greater than 4000 mg/kg.
